Here are results for four compounds from paper PMC12297293 (Nature Communications, 2025).

Positions count from the first letter of the chain named. Counter-ions that a name gives are not always drawn. Like-named read-outs stand apart in the source and are kept apart here.

One assay has as its target T1, human GMPK (Homo sapiens, UniProt Q16774).
T1 sequence (Q16774 1-197): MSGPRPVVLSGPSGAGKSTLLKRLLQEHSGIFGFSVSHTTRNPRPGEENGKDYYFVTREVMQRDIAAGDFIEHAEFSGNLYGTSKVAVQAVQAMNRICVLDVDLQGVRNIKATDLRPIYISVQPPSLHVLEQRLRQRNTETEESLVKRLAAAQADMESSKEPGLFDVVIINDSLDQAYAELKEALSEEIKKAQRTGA
Description: NMR chemical shift perturbation titration. In kind it is binding. Put shortly: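 15N-GMPK was expressed in M9 medium with 0.5 mM IPTG at 16 °C for 20 h, then diluted to 50–100 μM in 20 mM HEPES, 150 mM NaCl, pH 7.5, 10% D2O. 1H-15N HSQC at 298 K, 700 MHz with cryoprobe. Assignments transferred from BMRB 27151; overlapped peaks excluded. Chemical shift perturbations globally fitted to a one-site model with Kd shared across residues.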

Assay [1] addresses T2, human GMPK wild type (Homo sapiens, UniProt Q16774).
T2 sequence (Q16774 1-197): T1 sequence (Q16774 1-197)
Description: ITC binding of nucleotides to wild-type GMPK. Put shortly:
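ITC at 25 °C with recombinant human GMPK: SUMO-tagged, expressed in E. coli Rosetta (DE3), Ni-purified, tag cut with ULP1, then SEC. Both partners were in 20 mM HEPES pH 7.5 with 150 mM KCl. Cell held 50 μM GMPK; syringe held 1 mM GMP. One 1 μL injection was followed by 19 × 2 μL injections. Triplicate experiments.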

Another assay concerns the target T3, GMPK R148A mutant (Homo sapiens, UniProt Q16774, R148A).
T3 sequence (Q16774 1-197 R148A): T1 sequence (Q16774 1-197) with R148A
Description: ITC binding, GMPK R148A. Particulars: R148A vs wild type. Put shortly:
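Mutant made by homologous recombination and Sanger-verified, then expressed in E. coli Rosetta (DE3). Purified by Ni column, ULP1 cleavage of the SUMO tag and SEC (20 mM HEPES, 150 mM NaCl, pH 7.5). ITC at 25 °C with 50 μM protein in the cell and 1.25 or 2.5 mM GMP in the syringe. Injections: 1 μL, then 19 × 2 μL.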

The target in the next assay is T4, GMPK-ATPγS mixture (Homo sapiens, UniProt Q16774).
T4 sequence (Q16774 1-197): T1 sequence (Q16774 1-197)
Kind of assay: ITC of GMP into GMPK-ATPγS mixture. To be noted: GMP binding after prior incubation of ATPγS. Put shortly:
(§1)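 GMP titrated into a preformed nucleotide–enzyme mixture by ITC at 25 °C. Cell held 50 μM recombinant human GMPK premixed with 0.5 mM ADP or ATPγS. Syringe held 2 or 2.5 mM GMP. One 1 μL injection, then 19 × 2 μL. Fitted Kd reported.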

In the next assay the target is T5, GMPK-ADP mixture (Homo sapiens, UniProt Q16774).
T5 sequence (Q16774 1-197): T1 sequence (Q16774 1-197)
Kind of assay: ITC of GMP into GMPK-ADP mixture. To be noted: GMP binding after incubation of ADP. Put shortly: as §1

Assay [2] has as its target T2, human GMPK wild type. Description: NADH-dependent enzyme activity assay, wild-type GMPK. In kind it is biochemical.

In the case of `Nc1ncnc2c1ncn2[C@@H]1O[C@H](CO[P@](=O)(O)O[P@](=O)(O)O[P@@](=O)(O)S)[C@@H](O)[C@H]1O` [ATPγS, reference compound], at human GMPK, the Kd was found to be 30 µM.

Take `Nc1nc2c(ncn2[C@@H]2O[C@H](COP(=O)(O)O)[C@@H](O)[C@H]2O)c(=O)[nH]1` [GMP]: the Kd on human GMPK wild type [1] (GMP binding to GMPK without prior incubation) was determined as 32 µM; at human GMPK wild type [1] (read-out: Mean Kd, GMP into GMPK, 150 mM KCl, triplicate experiments), 7.1 µM; at GMPK-ATPγS mixture it was 170 µM; at GMPK-ADP mixture, 60 µM. Besides, at GMPK R148A mutant, the “weakening of GMP binding by R148A mutagenesis” value came to 1.7 fold.

Consider `[Cl-].[K+]` [KCl, potassium chloride], for which the “decrease of kcat at 150 mM relative to 10 mM” value at human GMPK wild type [2] (150 mM vs 10 mM potassium ions) turned out to be 1.5 fold. Further, the “K+ concentration at which the initial reaction rate reached its maximum” value on human GMPK wild type [2] (saturating substrate conditions) is listed as “about 7.5 mM”.

Take `O=S(=O)(O)O` [sulfate ions, sulfate ion]: the mode of inhibition entry at human GMPK wild type [2] (Michaelis-Menten curves for ATP under 1, 5 and 10 mM SO4 2-) is reported as “competitive inhibitor of ATP”. In addition, the Kd at human GMPK (read-out: Kd from NMR titration, binding to the p-loop region of GMPK) came out at 5600 µM.
